# Diaph inh CS = inhibits diaphorase or chemically oxidizes, flagging diaphorase assay artifacts | actives 0.69% (n = 190,000) | diaphorase resazurin-to-resorufin fluorescence, NADH, 16 min; bacterial (C. kluyveri) enzyme, not human | AID 1217 | inhibition, % at 20 µM;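 active means primary screen inhibition at 20 µM above a set limit, cut at about 50% in these data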
#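 Detection: fluorescence of resorufin formed from resazurin, Ex 544/Em 590 nm; test system: Clostridium kluyveri diaphorase enzyme; amount: 0.14 U/mL diaphorase, enzyme working solution; times: 16-min room-temperature incubation before reading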
# WT yeast gro inh = growth inhibition of WT yeast, mitochondrial fusion screen | actives 2.1% (n = 190,000) | mitochondrial fusion phenotypic screen, WT strain | inhibition, % at 10 µM; in the data active means inhibition above about 58%; tested in S. cerevisiae
# ROMK primary = human ROMK K+ channel modulation, primary screen; P48048; Tet-inducible ROMK, thallium flux fluorescence; actives lie on both sides; B-score at 10 µM; actives 2% (n = 130,000);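 active means signal ratio slope over the read window, or its plate-corrected B-score, at least 3 SD from the plate mean, either direction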;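 further: B-score of the F/F0 ratio slope over 7 to 12 s after thallium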
# Target sequence (P48048 whole entry, looked up): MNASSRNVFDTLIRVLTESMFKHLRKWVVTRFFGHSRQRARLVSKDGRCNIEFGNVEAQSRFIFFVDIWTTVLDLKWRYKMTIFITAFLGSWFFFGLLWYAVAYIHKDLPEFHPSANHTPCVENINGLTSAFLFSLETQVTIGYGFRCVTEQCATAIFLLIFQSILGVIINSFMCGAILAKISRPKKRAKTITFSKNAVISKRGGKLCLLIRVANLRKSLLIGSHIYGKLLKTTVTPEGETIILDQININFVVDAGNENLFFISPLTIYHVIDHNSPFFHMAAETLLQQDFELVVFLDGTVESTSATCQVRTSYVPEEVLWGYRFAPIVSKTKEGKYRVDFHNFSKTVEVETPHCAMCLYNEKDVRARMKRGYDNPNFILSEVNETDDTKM
# Cl transport mod = modulates chloride dependent transport by human KCC2 | actives 2.2% (n = 190,000) | KCC2 cells, thallium flux FluoZin-2 fluorescence | B-score of Tl+ flux slope (higher = more flux/activation; lower = inhibition) at 10 µM | Q9H2X9;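 active means thallium flux slope and its plate-corrected score both differing from the plate sample mean at a set confidence after two filtering rounds, in either direction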;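 further: slope of fluorescence scaled to starting intensity during 10 to 20 s after thallium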
# Diaphorase act = diaphorase activation or chemical reduction counter-screen | Diaphorase/resazurin coupled assay, resorufin fluorescence, 16 min; stronger effect = higher value; 1 = vehicle wells, 0 = NADH-free wells | activation factor at 20 µM | actives 0.005% (n = 190,000);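 active means diaphorase activity raised at least twofold by the compound at 20 µM; inactive means activation factor below 2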
#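 Assay system: bacterial diaphorase enzyme (C. kluyveri) / Input: enzyme 0.07 U/mL final / Medium: 50 mM HEPES pH 7.4 with 4.542 mM MgCl2, 0.005% Tween 20 / Doses: single compound dose of 20 µM, 1% DMSO final / Incubation: 16 min enzyme reaction, ambient temperature / Signal: fluorescence, excitation 544 nm and emission 590 nm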
# Lmaj promast = Leishmania major promastigote growth inhibition | Leishmania major promastigotes, resazurin fluorescence viability | inhibition, % at 10 µM | actives 9% (n = 200,000); in the data active means inhibition above about 50%;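 further: promastigotes grown with compound for 44 hours at 28 °C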
# A number is an active result; n = inactive; x = no result given. Most compounds without a hit are left out; they make up all but 12% or so of the library.
SMILES,Diaph inh CS,WT yeast gro inh,ROMK primary,Cl transport mod,Diaphorase act,Lmaj promast
C=C(C)CNC(=S)N/N=C(\C)c1ccc(Cl)s1,n,n,x,13,n,n
COc1ccc2cc(CN(CCc3ccccc3)Cc3nnnn3Cc3ccco3)c(=O)[nH]c2c1,n,n,n,-3.1,n,100
CCCc1c(O)nc(SCC(=O)O)[nH]c1=O,n,n,n,n,n,n
Cc1ccc(C(=O)N/C(=C/c2ccco2)C(=O)OCN2C(=O)c3ccccc3C2=O)cc1,n,n,n,n,n,61
O=C(c1cccc(S(=O)(=O)Nc2cccc(C(F)(F)F)c2)c1)N1CCCCC1,n,n,x,n,n,n
O=C(CSc1cccs1)Nc1ccc2ccccc2c1,n,n,x,n,n,n
COc1cc(NC(=S)N2CCCCC2C)cc(OC)c1OC (stereo not given),n,n,n,n,n,n
CN(C)C(=O)CSc1nnc(Cc2ccc([N+](=O)[O-])cc2)o1,n,n,x,x,n,n
Cn1cc(CN2CCN(CCO)CC2)c(-c2ccc(Oc3ccccc3)cc2)n1,n,n,n,n,n,51
Cc1cc(OCCCCCN2CCCC2)ccc1Cl,n,n,n,n,n,99
Nc1nc(C23CC4CCC(CC(C4)C2)C3)cs1,n,n,n,n,n,n
CNc1sc(C(=O)c2cccs2)c(N)c1-c1nc2ccccc2s1,n,n,x,n,n,n
COc1ccc(C(=O)Nc2nc3c(s2)Cc2cc(OC)ccc2-3)cc1,n,n,x,n,n,96
COc1ccc(-c2nnc(SC(C)C(=O)Nc3nccs3)n2-c2ccccc2)cc1OC (stereo not given),n,n,x,x,n,54
Oc1c(Br)cc2oc3c(c2c1CNCc1ccccc1)CCCC3,n,n,2.9,n,n,n
CCCC(=O)Nc1sc(Cc2ccccc2)c(C)c1C(N)=O,n,n,n,n,n,n
Cc1ccc(Cl)cc1NC(=S)N(Cc1cccs1)C1CCCC1,n,n,n,n,n,n
Cc1ccc(S(=O)(=O)c2nnn3c2nc(N2CCCCC2)c2ccccc23)cc1,n,n,x,n,n,61.8
COc1ccc(N(C)S(=O)(=O)c2cccc(C(=O)Nc3cc(OC)ccc3OC)c2)cc1,n,n,n,n,n,82
C=CCc1ccc(OCC(O)CN2CCN(Cc3ccc(Cl)cc3)CC2)c(OC)c1 (stereo not given),n,n,n,n,n,93
O=C(NCc1cccnc1)C1CC(=O)N(CCc2ccccc2)C1 (stereo not given),n,n,x,n,n,n
Nc1cc(Oc2ccc(F)cc2F)cc([N+](=O)[O-])c1,n,n,n,n,n,n
Clc1ccc2c(N/N=C/c3cccnc3)ccnc2c1,n,n,n,n,n,100
O=C(COc1ccccc1)NCC(=O)N/N=C/c1ccco1,n,n,x,n,n,56
O=C(C1=C[C@H](C2CCCCC2)C[C@H](OCCCCO)O1)N1CCN(Cc2ccccc2)CC1,n,n,x,n,n,59
SMILES,Diaph inh CS,WT yeast gro inh,ROMK primary,Cl transport mod,Diaphorase act,Lmaj promast
COCCOC(=O)c1c(C)oc2ccc(OC(=O)c3c(OC)cccc3OC)cc12,n,n,n,n,n,n
CCN(CC)c1ccc(NC(=O)c2ccco2)cc1,n,n,x,n,n,n
O=C1CCC(C(=O)NCCCn2ccnc2)N1 (stereo not given),n,n,n,x,n,66.0
C=CCNc1ncnc2c1[nH]c1ccccc12,n,n,x,n,n,67
CCOC(=O)Cc1csc(NC(=O)c2c(O)c3ccccc3n(CC(C)C)c2=O)n1,n,n,n,x,n,79
COc1ccc(C)cc1S(=O)(=O)N(CC(=O)NCc1ccc(Cl)cc1)Cc1ccccc1,n,n,n,x,n,99
Cc1cc(C)c(NC(=O)c2sc3nc(C)[nH]c(=O)c3c2C)c(C)c1,n,n,n,n,n,n
CCOc1cc(C(=O)OCC(=O)Nc2c(C)cccc2C)ccc1OCC(=O)N1CCOCC1,n,n,n,n,n,n
O=C(COc1ccccc1)NC1CCN(Cc2ccccc2)CC1,n,n,x,n,n,86
COc1ccc(/C=C2\S/C(=N/S(=O)(=O)c3cccs3)NC2=O)cc1,n,n,n,n,n,n
S=c1nc(C2CCCCC2)[nH]c2ccccc12,n,n,3.1,86,n,n
COc1ccc(NC(=O)c2ccc3ccccc3n2)cc1S(=O)(=O)Nc1ccccc1Cl,n,n,x,n,n,98
CNC(=O)/C(C#N)=C/c1c(N2CC(C)OC(C)C2)nc2ccccn2c1=O (stereo not given),n,n,n,n,n,n
C=CCC(NC(C)c1ccccc1)c1ccco1 (stereo not given),n,n,x,n,n,n
COC(=O)c1cc(=O)n(CCc2ccccc2F)c(=Nc2ccc(F)c(Cl)c2)s1,n,n,x,n,n,99
CC1CN(C2CCN(C(=O)COc3ccc(Cl)cc3)CC2)CC(C)O1 (stereo not given),n,n,x,n,n,92
O=C(/C=C/c1cccc(OCc2ccccc2)c1)c1cccnc1,n,n,x,n,n,100
CNc1oc(Cc2ccccc2)nc1S(=O)(=O)c1ccc(Cl)cc1,54,n,n,n,n,n
O=C(CCNS(=O)(=O)c1ccc(Br)cc1)NC1CCCCC1,n,n,n,n,n,n
Cc1ccc(CN(C(=O)CNC(=O)c2cccs2)C(C(=O)NCC2CCCO2)c2ccccc2)cc1 (stereo not given),n,n,x,x,n,n
OCCC1CN(C2CCN(c3ccccc3F)CC2)CCN1Cc1ccccc1 (stereo not given),n,n,x,n,n,80.3
Fc1ccccc1N1CCN(c2nc(-c3cccs3)nc3ccccc23)CC1,n,n,n,n,n,n
Cc1cc(N/N=C/c2c[nH]c3ccccc23)c2ccccc2n1,n,n,n,x,n,n
Cc1[nH][nH]c(=O)c1C(c1ccc(-c2ccc(Cl)cc2Cl)o1)c1c(C)[nH][nH]c1=O,n,n,n,n,n,100
O=C(NN1CCN(Cc2ccccc2Cl)CC1)c1ccc(Cl)cc1,n,n,n,n,n,n
CC(C)C(=O)Nc1cc(C(F)(F)F)ccc1N1CCOCC1,n,n,x,n,n,n
COc1ccc(C(c2nnnn2C2CCCCC2)N2CCN(c3ccccc3)CC2)cc1 (stereo not given),n,x,x,n,n,84
NC(=O)CCC(NS(=O)(=O)c1ccc(Cl)cc1)C(=O)NCc1ccccc1 (stereo not given),n,n,x,n,n,n
